For data set [1], the target named is T1, Cholinesterase (Homo sapiens, UniProt P06276). The data set can be described thus: Inhibition of BuChE in human serum using butyrylthiocholineiodide as substrate pre-incubated for 10 mins followed by substrate addition and measured for 6 mins by DTNB reagent based Ellman's method. It counts as cell-free. The essentials: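 AChE from human erythrocytes at 0.25 U/ml in 20 mM HEPES pH 8 with 0.1% Triton X-100, or BuChE from human serum at 0.25 U/ml in 0.1% gelatine. Substrate ATCI or BTCI at […], DTNB […], in 0.1 M PBS pH 7.4. Enzyme and inhibitor (DMSO stock, five concentrations) preincubated 10 min, then substrate added; rate followed 6 min at 37 °C. Non-enzymatic blank subtracted. Triplicates; IC50 from log concentration–percent inhibition curves.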
(In Ellman's method for cholinesterases, released thiocholine reacts with DTNB.)

Data set [2] concerns the target T2, Acetylcholinesterase (Homo sapiens, UniProt P22303). In words: Inhibition of AChE in human erythrocytes using acetylthiocholineiodide as substrate pre-incubated for 10 mins followed by substrate addition and measured for 6 mins by DTNB reagent based Ellman's method. It counts as cell-based, Erythrocyte.
A short description of data set [3]: Permeability of the compound measured after 16 hrs by PAMPA-BBB assay. On the technique in general: PAMPA measures passive passage across an artificial lipid membrane.
Data set [4] deals with T2, Acetylcholinesterase. In words: Non-competitive inhibition of AChE in human erythrocytes measured at 2 mins interval for 10 mins by Dixon plot analysis. It counts as cell-based, Erythrocyte. The essentials:
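Human AChE kinetics in the Ellman DTNB assay. Inhibitor at 25, 50 and 100 nM, each with six ATCI concentrations, against an inhibitor-free series. Activity read every 2 min over 10 min. Km and Vmax from Michaelis–Menten non-linear regression; mechanism from Lineweaver–Burk plots; Ki from Dixon plot over four inhibitor concentrations and from slope/intercept replots. Triplicate.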

Data set [5] is described as follows: Neuroprotective activity in human MC65 cells cultured in TC-deficient medium assessed as inhibition of TC-deficiency induced oxidative stress by measuring increase in cell viability at 60 to 80 uM measured after 12 hrs by MTT assay relative to cells cultured in tetracycline containing medium. Format: functional. The following applies: dose 60-80 µM. An outline of the steps:
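MC65 cells grown in MEM, PBS-washed and resuspended in MEM, then seeded at 5×10⁴ cells/well with or without TC. Compounds (80–1 μM) added to TC-free wells and incubated 12 h at 37 °C. MTT (5 mg/ml) added for a further 4 h; formazan dissolved in DMSO:H₂O 1:1 and read at 570 nm. Viability expressed as % of +TC control. Triplicate wells, three runs.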

In data set [6] the target is T2, Acetylcholinesterase. The data set can be described thus: Inhibition of AChE (unknown origin) by DTNB reagent based Ellman's method. An outline of the steps: (§1)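 Ellman assay with DTNB read at 412 nm. AChE from human erythrocytes at 0.25 U/ml in 20 mM HEPES pH 8 with 0.1% Triton X-100, or BuChE from human serum at 0.25 U/ml in 0.1% gelatine. Substrate ATCI or BTCI at […], DTNB […], in 0.1 M PBS pH 7.4. Enzyme and inhibitor (DMSO stock, five concentrations) preincubated 10 min, then substrate added; rate followed 6 min at 37 °C. Non-enzymatic blank subtracted. Triplicates; IC50 from log concentration–percent inhibition curves.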

Data set [7] addresses T1, Cholinesterase. In words: Inhibition of BuChE (unknown origin) by DTNB reagent based Ellman's method. The essentials:
as §1

Bounds are passed on as bounds.

T2 sequence (P22303 whole entry): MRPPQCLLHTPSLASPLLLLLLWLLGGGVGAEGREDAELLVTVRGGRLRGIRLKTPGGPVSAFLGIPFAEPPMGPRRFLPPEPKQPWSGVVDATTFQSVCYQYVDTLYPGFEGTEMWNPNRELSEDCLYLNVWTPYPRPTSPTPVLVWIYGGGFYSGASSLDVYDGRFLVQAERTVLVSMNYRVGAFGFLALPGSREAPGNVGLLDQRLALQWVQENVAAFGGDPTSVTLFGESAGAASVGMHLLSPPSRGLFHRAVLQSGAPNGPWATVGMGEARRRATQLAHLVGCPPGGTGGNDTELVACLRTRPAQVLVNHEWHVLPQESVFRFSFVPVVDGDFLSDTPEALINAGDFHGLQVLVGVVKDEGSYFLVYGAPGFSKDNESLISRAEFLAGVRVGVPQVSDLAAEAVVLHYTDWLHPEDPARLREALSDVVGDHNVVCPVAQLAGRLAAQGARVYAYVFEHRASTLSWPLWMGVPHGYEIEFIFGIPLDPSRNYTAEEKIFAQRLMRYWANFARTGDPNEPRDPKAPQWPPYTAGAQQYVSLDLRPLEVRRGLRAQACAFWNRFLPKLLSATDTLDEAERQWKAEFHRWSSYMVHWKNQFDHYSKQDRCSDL
T1 sequence (P06276 whole entry): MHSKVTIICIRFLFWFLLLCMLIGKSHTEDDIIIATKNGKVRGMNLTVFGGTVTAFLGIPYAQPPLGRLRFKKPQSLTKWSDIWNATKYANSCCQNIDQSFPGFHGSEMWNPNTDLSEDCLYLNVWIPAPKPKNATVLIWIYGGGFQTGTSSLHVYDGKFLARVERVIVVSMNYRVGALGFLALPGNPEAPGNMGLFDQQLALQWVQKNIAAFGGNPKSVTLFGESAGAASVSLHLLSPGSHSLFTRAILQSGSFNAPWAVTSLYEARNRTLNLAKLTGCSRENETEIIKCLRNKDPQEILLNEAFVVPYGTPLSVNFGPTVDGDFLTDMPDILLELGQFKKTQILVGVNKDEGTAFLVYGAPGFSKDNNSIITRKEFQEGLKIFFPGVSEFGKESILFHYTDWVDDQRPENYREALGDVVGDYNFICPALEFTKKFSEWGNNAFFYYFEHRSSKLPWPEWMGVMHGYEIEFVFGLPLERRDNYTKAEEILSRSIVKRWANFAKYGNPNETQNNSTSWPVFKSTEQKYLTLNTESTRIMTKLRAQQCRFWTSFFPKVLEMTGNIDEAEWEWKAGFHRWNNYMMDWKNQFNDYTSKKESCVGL

For orientation: IC50 means the concentration at which inhibition is half-maximal. Read a low IC50 as inhibition by little substance. For the compound `CCOC(=O)c1c(C)nc(N2CCN(S(=O)(=O)c3ccc(N)c(Cl)c3)CC2)nc1-c1ccc(OC)cc1`, the IC50 was determined as 178 nM on Cholinesterase [1] and 77.9 nM against Acetylcholinesterase [2].
For the compound `CCOC(=O)c1c(C)nc(N2CCN(S(=O)(=O)c3ccc(NC(C)=O)c(OC)c3)CC2)nc1-c1ccc(OC)cc1`, the concentration for half-maximal inhibition (IC50) was 194 nM against Cholinesterase [1] and 79.3 nM at Acetylcholinesterase [2].
`CCOC(=O)c1c(C)nc(N2CCN(S(=O)(=O)c3ccc(NC(C)=O)cc3)CC2)nc1-c1ccc(OC)cc1`: the IC50 at Cholinesterase [1] is more than 200 nM; at Acetylcholinesterase [2] it was 132 nM.
The like results for `CCOC(=O)c1c(C)nc(N2CCN(S(=O)(=O)c3ccc(NC(C)=O)c(F)c3)CC2)nc1-c1ccccc1` were, in that order, 194 nM and 97.4 nM.
On the same counts, the results for `CCOC(=O)c1c(C)nc(N2CCN(S(=O)(=O)c3ccc(N)c(OC)c3)CC2)nc1-c1ccc(OC)cc1` are 187 nM and 68.5 nM.
The like results for `CCOC(=O)c1c(C)nc(N2CCN(S(=O)(=O)c3ccc(N)c(F)c3)CC2)nc1-c1ccccc1` were, in that order, more than 200 nM and more than 200 nM.
For the compound `CCOC(=O)c1c(C)nc(N2CCN(S(=O)(=O)c3ccc(N)c(OC)c3)CC2)nc1-c1ccccc1`, the IC50 at Cholinesterase [1] came out at 184 nM; against Acetylcholinesterase [2], 84.6 nM.
For `CCOC(=O)c1c(C)nc(N2CCN(S(=O)(=O)c3ccc(N)cc3)CC2)nc1-c1ccccc1`, the IC50 at Cholinesterase [1] and against Acetylcholinesterase [2] was more than 200 nM in each case.
Broadly, the Papp is the rate of passage across a membrane or cell layer, normalised by area and donor concentration. Usually Ki stands for the dissociation constant of the complex between target and ligand, obtained from inhibition or displacement. Lower therefore signals tighter binding. For `CCOC(=O)c1c(C)nc(N2CCN(S(=O)(=O)c3ccc(NC(C)=O)c(Cl)c3)CC2)nc1-c1ccc(OC)c(OC)c1`, the concentration for half-maximal inhibition (IC50) at Cholinesterase [1] came out at 159 nM; on Acetylcholinesterase [2] it was 47.3 nM. This compound yielded a Papp at 16 h in data set [3] of 24.3 ×10⁻⁶ cm/s. This compound showed a Ki at Acetylcholinesterase [4] of 8 nM. In data set [5], the Activity turned out to be 99.41%.
`CCOC(=O)c1c(C)nc(N2CCN(S(=O)(=O)c3ccc(N)c(F)c3)CC2)nc1-c1ccc(OC)cc1`: the IC50 turned out to be 157 nM against Cholinesterase [1] and 101 nM against Acetylcholinesterase [2].
On the same counts, the results for `CCOC(=O)c1c(C)nc(N2CCN(S(=O)(=O)c3ccc(NC(C)=O)c(Cl)c3)CC2)nc1-c1ccc(OC)cc1` are more than 200 nM and 87.6 nM.
With `CCOC(=O)c1c(C)nc(N2CCN(S(=O)(=O)c3ccc(NC(C)=O)c(OC)c3)CC2)nc1-c1ccc(OC)c(OC)c1`, the IC50 is more than 200 nM against Cholinesterase [1] and 79.2 nM against Acetylcholinesterase [2].
The like results for `CCOC(=O)c1c(C)nc(N2CCN(S(=O)(=O)c3ccc(N)c(F)c3)CC2)nc1-c1ccc(OC)c(OC)c1` were, in that order, 177 nM and 66.1 nM.
The like results for `CCOC(=O)c1c(C)nc(N2CCN(S(=O)(=O)c3ccc(N)cc3)CC2)nc1-c1ccc(OC)cc1` were, in that order, 192 nM and 71.9 nM.
On the same counts, the results for `CCOC(=O)c1c(C)nc(N2CCN(S(=O)(=O)c3ccc(NC(C)=O)c(Cl)c3)CC2)nc1-c1ccccc1` are 156 nM and 144 nM.
As to `CCOC(=O)c1c(C)nc(N2CCN(S(=O)(=O)c3ccc(N)cc3)CC2)nc1-c1ccc(OC)c(OC)c1`, the IC50 was more than 200 nM against Cholinesterase [1] and 68 nM against Acetylcholinesterase [2].
On the same counts, the results for `CCOC(=O)c1c(C)nc(N2CCN(S(=O)(=O)c3ccc(NC(C)=O)c(F)c3)CC2)nc1-c1ccc(OC)cc1` are 168 nM and 91.9 nM.
Consider `CCOC(=O)c1c(C)nc(N2CCN(S(=O)(=O)c3ccc(N)c(Cl)c3)CC2)nc1-c1ccc(OC)c(OC)c1`, for which the IC50 at Cholinesterase [1] is 153 nM; on Acetylcholinesterase [2], 51.4 nM. The Papp at 16 h in data set [3] is 23.7 ×10⁻⁶ cm/s.
For the compound `CCc1ccc(NC(=O)COc2c(Cl)cc(Cl)cc2S(=O)(=O)N2CCN(C(=O)c3ccco3)CC2)cc1`, the IC50 turned out to be 5.54 µM at Acetylcholinesterase [6] and 9.15 µM against Cholinesterase [7].
With `CCOC(=O)c1c(C)nc(N2CCN(S(=O)(=O)c3ccc(NC(C)=O)c(F)c3)CC2)nc1-c1ccc(OC)c(OC)c1`, the IC50 is 186 nM against Cholinesterase [1] and 76.5 nM against Acetylcholinesterase [2].
The like results for `CCOC(=O)c1c(C)nc(N2CCN(S(=O)(=O)c3ccc(NC(C)=O)c(OC)c3)CC2)nc1-c1ccccc1` were, in that order, 184 nM and 79 nM.
In the case of `CCOC(=O)c1c(C)nc(N2CCN(S(=O)(=O)c3ccc(N)c(OC)c3)CC2)nc1-c1ccc(OC)c(OC)c1`, the IC50 was more than 200 nM at Cholinesterase [1] and 85.6 nM against Acetylcholinesterase [2].
With `CCOC(=O)c1c(C)nc(N2CCN(S(=O)(=O)c3ccc(N)c(Cl)c3)CC2)nc1-c1ccccc1`, the figures for the IC50 against Cholinesterase [1] and against Acetylcholinesterase [2] were 137 nM and 79.1 nM, respectively.
On the same counts, the results for `CCOC(=O)c1c(C)nc(N2CCN(S(=O)(=O)c3ccc(NC(C)=O)cc3)CC2)nc1-c1ccccc1` are more than 200 nM and 118 nM.
The like results for `CCOC(=O)c1c(C)nc(N2CCN(S(=O)(=O)c3ccc(NC(C)=O)cc3)CC2)nc1-c1ccc(OC)c(OC)c1` were, in that order, 167 nM and 88.8 nM.

The record behind these values is ChEMBL document CHEMBL4732210, “Discovery of new phenyl sulfonyl-pyrimidine carboxylate derivatives as the potential multi-target drugs with effective anti-Alzheimer's action: Design, synthesis, crystal structure and in-vitro biological evaluation” (Eur J Med Chem, 2021).
